MC4R barr agon = MC4R agonists recruiting beta-arrestin, primary screen, cell-based, luminescence, agonist arm of biased-ligand search | Melanocortin receptor 4 (Homo sapiens), P32245 | U2OS MC4R beta-arrestin complementation; percent of melanotan II response, DMSO zero | activation, % at 8.9 µM | hit rate 0.98% among 360,000;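 active means activation above a per-plate cutoff, the mean activation of sample wells on that plate plus 3 SD, cut at about 8% in these data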
Target sequence (P32245 whole entry, looked up): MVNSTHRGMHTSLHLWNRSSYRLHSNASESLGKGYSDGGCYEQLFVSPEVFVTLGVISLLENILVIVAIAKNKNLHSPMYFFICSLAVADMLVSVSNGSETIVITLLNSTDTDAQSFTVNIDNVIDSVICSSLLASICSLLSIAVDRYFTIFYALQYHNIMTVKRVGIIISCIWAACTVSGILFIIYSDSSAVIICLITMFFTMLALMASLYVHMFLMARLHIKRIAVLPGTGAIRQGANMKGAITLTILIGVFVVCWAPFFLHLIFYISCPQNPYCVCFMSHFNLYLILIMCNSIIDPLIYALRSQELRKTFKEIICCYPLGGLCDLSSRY
AHR act = AHR activators, primary screen, cell-based, luminescence, luciferase reporter, human; hit rate 2.5% among 320,000; activation, % at 5 µM; AHR-responsive luciferase reporter cells; AID 2796, 2010; in the data active means activation above about 47%;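 further: 0% = vehicle wells and 100% = reference agonist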
m5-HT2A agonist = mouse Htr2a agonists via beta-arrestin recruitment, primary screen, cell-based, luminescence; activation, % at 7.6 µM; 5-hydroxytryptamine receptor 2A (Mus musculus), P35363; CHO-K1 mHTR2A beta-arrestin complementation; percent of 30 µM serotonin response; hit rate 0.66% among 360,000;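 active means activation above a run cutoff, the mean activation of all tested compounds plus 3 SD, cut at about 14% in these data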;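 further: 0% = plate median of compound wells and 100% = 30 µM serotonin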
FXN GAA850 act = FXN promoter activators, primary screen, cell-based, luciferase luminescence, HEK293 lucGAA850. HEK293 lucGAA850 FXN promoter luciferase reporter, 24 h; percent of 10 µM SAHA response. activation, % at 6 µM. hit rate 0.56% among 360,000;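 active means activation above the average of all compounds screened plus 3 SD, cutoff fixed separately per campaign, cut at about 7.5% in these data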;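 further: 0% = DMSO wells and 100% = 10 µM SAHA wells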
MC4R antagonist = MC4R antagonists of cAMP signaling, primary screen, cell-based, TR-FRET, antagonist arm of biased-ligand search; MC4R-expressing cells, MTII-stimulated cAMP, LANCE TR-FRET; inhibition, % at 6.5 µM; hit rate 0.48% among 360,000; AID 540295, 2011;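 active means inhibition above its plate's cutoff, the mean of tested wells on that plate plus 3 SD, cut at about 29% in these data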;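 further: 0% = Melanotan II alone and 100% = Melanotan II plus saturating MCL0020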
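System – human MC4R-expressing U2OS cells · Also added – Melanotan II · Dosing – one concentration, 6.5 µM nominal · Timing – 30-min compound, 1-h challenge, 1-h detection, room temperature · Measured by – Eu-cAMP/anti-cAMP TR-FRET, emission 671 nm · Replicates – singlicate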
Starred values were filed as active, the others as inactive; nt = no result given. Hits are enriched below; roughly 4.7% of the tested compounds scored in any of these assays.

SMILES	MC4R barr agon	AHR act	m5-HT2A agonist	FXN GAA850 act	MC4R antagonist
O=[N+]([O-])c1ccc(Cl)c(/C=N/N2CCN(c3ccccc3)CC2)c1	0.9	58.2*	-2.1	3.1	-6.5
O=C(N/N=C/C1CC2CCC1C2)C1CC1 (centres undefined)	-3.1	45.8	-3.2	-2.0	6.4
COc1ccc(OCC(=O)Nc2cc(S(=O)(=O)N3CCCC3)ccc2Cl)cc1	9.0*	nt	-0.1	0.7	-2.2
CCCOc1ccc(CNC(=S)Nc2ccccc2)cc1Cl	4.6	76.5*	-2.2	0.2	-3.8
O=C(Cn1cnc2ccccc2c1=O)Nc1ccc(S(=O)(=O)N2CCOCC2)cc1	0.4	47.5*	8.7	-0.1	24.3
Cc1[nH]n(-c2ccccc2)c(=O)c1/C=N/Nc1nncc(-c2ccccc2)n1	-1.7	53.0*	-2.7	-12.0	-0.4
CSc1ccccc1NC(=O)C(=O)c1c[nH]c2ccccc12	1.5	48.4*	4.0	5.0	5.9
O=C(Nc1nc(COc2ccccc2)cs1)c1ccccc1F	-3.0	-5.4	-3.0	4.0	2.9
CC(Sc1ncnc2ccccc12)C(=O)Nc1ccc2c(c1)OCO2 (centres undefined)	-3.3	51.2*	-0.2	0.1	-2.0
Cn1c(=O)[nH]c(=O)c2c1nc(NCCCO)n2Cc1ccc(F)cc1	-1.6	1.9	-1.6	-0.4	-4.9
Fc1ccc(C2c3[nH]c4ccccc4c3CCN2Cc2ccoc2)cc1 (centres undefined)	-0.5	51.1*	-3.6	-0.3	11.4
CCCn1c(CNc2ccccc2O)nc2ccccc21	1.3	20.7	5.0	-2.3	-13.8
Cc1oc2c(C)c(O)ccc2c(=O)c1-c1cnn(-c2ccccc2)c1	28.6*	8.3	4.7	1.0	2.9
COc1ccccc1C(CC(=O)Nc1ccc(Cl)cc1)c1ccc(OC(C)C)cc1 (centres undefined)	-1.2	1.9	-0.5	-0.6	7.8
Cc1cc(O)cc(O)c1/C=N/NC(=O)c1ccc2c(c1)OCCO2	-2.3	nt	0.9	-4.2	-2.9
C=CCNC(=S)N/N=C/c1ccccc1OCCOc1ccccc1	8.9*	11.6	-2.7	1.4	0.0
COc1cc2c(cc1OC)-c1cc(NC3CC3)nc(=O)n1CC2	-0.7	6.1	5.3	3.0	0.9
CSCCC(NC(=O)c1ccco1)C(=O)NC1CCCCCC1 (centres undefined)	-2.8	3.6	-1.8	-0.3	-1.0
Nc1ccn(C2OC(CCl)C(O)C2O)c(=O)n1 (centres undefined)	0.4	nt	-3.4	-1.8	3.1
O=C1CCC(c2ccc(-n3ccnc3)cc2)=NN1	-0.9	67.0*	1.6	3.3	-5.7
Nc1c(C(=O)N/N=C/c2ccc(F)cc2)oc2nc(-c3ccccc3)cc(-c3ccco3)c12	2.4	56.9*	1.9	0.8	-3.8
O=C(NC1CCN(S(=O)(=O)c2ccccc2F)CC1)c1cccnc1	-2.9	-0.1	-3.5	1.8	8.6
Nc1nc(CSc2ccc(Cl)cc2)nc(N2CCCCC2)n1	0.9	-1.1	-4.3	1.6	1.4
Cc1ccsc1/C=N/NC(=O)c1ccccn1	-1.3	16.6	-0.8	3.3	7.1
CCOC(=O)/C(=C\C=C1/Sc2ccccc2N1CC)C(C)=O	-0.5	53.4*	-2.2	1.7	-28.1
SMILES	MC4R barr agon	AHR act	m5-HT2A agonist	FXN GAA850 act	MC4R antagonist
COc1cccc(NC(=O)c2cc(-c3cccnc3)nc3c(Cl)cccc23)c1	11.8*	24.0	2.7	-2.5	4.7
COc1ccc(N2C(=O)[C@@H]3[C@H](C2=O)[C@H]2c4ccccc4C=CN2[C@@H]3C(C)=O)cc1	-0.9	50.7*	-1.1	1.3	3.2
COc1cccc(C(=O)NN2CC(O)=C(c3nc4ccccc4s3)C2=N)c1	0.2	13.1	2.6	0.9	-3.2
Cc1noc(C(=O)N2CCN(c3ccccc3)CC2)c1Cl	0.4	6.0	4.5	1.3	9.7
O=C(/C=C/Nc1ccc(F)cc1Br)c1ccccc1	-1.8	51.1*	0.9	-5.2	-5.5
COc1ccc(C2=Nc3ccccc3N(C(=O)c3ccncc3)C2C(=O)NC(C)C)cc1 (centres undefined)	nt	nt	-2.7	nt	nt
COc1ccc(Cl)cc1C=CC=Nc1ccccc1O	-0.7	nt	0.7	-0.3	11.6
CCN(CC)C(=O)CCSc1nnc(-c2ccco2)o1	-2.3	2.1	2.0	3.1	10.0
COc1cc(N)c(Cl)cc1C(=O)OCC(=O)N1CCCCCC1	0.1	3.0	14.3	3.5	2.8
C=CCn1c(SCC(=O)NC2CC2)nnc1-c1ccccn1	-0.9	0.7	2.7	0.7	9.5
COc1ccccc1/C=C/C(=O)Nc1cccc(S(=O)(=O)N2CCOCC2)c1	0.1	14.4	7.3	0.7	1.6
CC(=O)n1cc(N(C(=O)CCl)c2ccccc2)c2ccccc21	17.3*	13.8	-4.9	-10.3	22.3
COc1ccc(-c2cc3c(=O)n(CC(=O)N4CCN(C)CC4)ncn3n2)cc1	-0.1	73.0*	7.1	3.6	-2.4
CCN(CC(=O)Nc1c(F)cccc1F)C(=O)C1CCN(S(=O)(=O)c2ccccc2C(=O)OC)CC1	-1.5	nt	4.6	1.4	3.5
CC(C)c1ccc(C(O)Cc2nc3ccccc3n2C)cc1 (centres undefined)	-0.4	70.1*	-5.2	-0.6	15.0
CCOC(=O)c1[nH]cnc1C(=O)N1CCC(C)CC1	0.4	1.0	3.6	2.0	3.8
COC(=O)N/N=C/c1cn(CCOc2ccccc2OC)c2ccccc12	-1.0	60.2*	0.5	1.0	7.1
Cc1ccc(N(Cc2ccccc2)C(=O)c2ccc(S(=O)(=O)N3CCOCC3)cc2)cc1	-3.2	0.7	3.4	1.7	1.6
COc1ccc(C)cc1NC(=O)Nc1cccc(C)c1	-1.6	33.5	-2.6	-0.8	13.6
C/C(=N\NC(=O)CNc1cccc(C(F)(F)F)c1)c1ccc(Br)cc1	8.3*	46.1	-0.1	0.2	8.1
COc1ccc(NC(=O)NCC(C)CSc2ccc(C)cc2)c(OC)c1 (centres undefined)	-0.2	5.9	2.7	-0.5	7.1
Nc1nc2cc3c(cc2cc1C(=O)NCc1ccc(F)cc1)OCO3	nt	nt	3.6	nt	nt
COc1ccc(C(=O)NCCc2cc3ccc(C)c(C)c3[nH]c2=O)cc1OC	0.6	-7.5	-0.5	1.6	0.1
NC(=O)c1cc([N+](=O)[O-])c(Cl)cc1NCc1ccccn1	-0.3	66.6*	1.4	3.0	12.9
Cc1ccc(C(=O)OC(C)C(=O)NC2CCCCC2)cc1S(=O)(=O)N1CCCCC1 (centres undefined)	0.2	-0.1	0.2	-0.3	4.2

Screening results from PubChem.
